Results published in ChEMBL document CHEMBL4011622, “The Structure-Activity Relationship of a Tetrahydroisoquinoline Class of N-Methyl-d-Aspartate Receptor Modulators that Potentiates GluN2B-Containing N-Methyl-d-Aspartate Receptors” (J Med Chem, 2017).
pEC50: −log10 of the molar value. Active and inactive are the calls of the source. The calls are words filed in the database; no cut-off is given here.

Experiments:
[1] = target: T1, Glutamate NMDA receptor; Grin1/Grin2b (Rattus norvegicus, UniProt P35439+Q00960); assay: Positive allosteric modulation of recombinant rat GluN1/GluN2B receptor expressed in xenopus laevis oocyte assessed as potentiation of glutamate and glycine-induced current response at holding potential -40mV by two electrode voltage clamp method
In short: (§1)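 Two-electrode voltage clamp at -40 mV, 23°C, pH 7.4 Ba²⁺ recording solution, on Xenopus oocytes expressing rat NMDA receptors. Currents were evoked by 100 µM glutamate plus 30 µM glycine, with compound co-applied (DMSO 0.05–0.5% final). Each compound used at least 4 oocytes from at least 2 frogs.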

[2] = target: T2, Glutamate NMDA receptor; Grin1/Grin2b (Rattus norvegicus) (UniProt P35439+Q00960); assay: Positive allosteric modulation of recombinant rat GluN1/GluN2B receptor expressed in xenopus laevis oocyte assessed as compound concentration required to show two fold increase in glutamate and glycine-induced current response at holding potential -40mV by two electrode voltage clamp method
[3] = target: T2, Glutamate NMDA receptor; Grin1/Grin2b (Rattus norvegicus); assay: Positive allosteric modulation of recombinant rat GluN1/GluN2B receptor expressed in xenopus laevis oocyte assessed as potentiation of glutamate and glycine-induced current response at 30 uM at holding potential -40mV by two electrode voltage clamp method relative to control
In short: as §1, with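 “final). […]” for “final).”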

[4] = target: Glutamate NMDA receptor; Grin1/Grin2c (Rattus norvegicus, UniProt P35439+Q00961); assay: Positive allosteric modulation of recombinant rat GluN1/GluN2C receptor expressed in xenopus laevis oocyte assessed as potentiation of glutamate and glycine-induced current response at holding potential -40mV by two electrode voltage clamp method; in short: as §1
[5] = target: T3, Glutamate NMDA receptor; Grin1/Grin2c (Rattus norvegicus) (UniProt P35439+Q00961); assay: Positive allosteric modulation of recombinant rat GluN1/GluN2C receptor expressed in xenopus laevis oocyte assessed as potentiation of glutamate and glycine-induced current response at 30 uM at holding potential -40mV by two electrode voltage clamp method relative to control; in short: as §1
[6] = target: T4, Ionotropic glutamate receptor NMDA 1/2D (Rattus norvegicus) (UniProt P35439+Q62645); assay: Positive allosteric modulation of recombinant rat GluN1/GluN2D receptor expressed in xenopus laevis oocyte assessed as potentiation of glycine-induced current response at 30 uM at holding potential -40mV by two electrode voltage clamp method
[7] = target: Ionotropic glutamate receptor NMDA1/2A/2B (Rattus norvegicus) (UniProt P35439+Q00959+Q00960); assay: Positive allosteric modulation of recombinant rat GluN1/GluN2A/GluN2B receptor expressed in xenopus laevis oocyte assessed as potentiation of glutamate and glycine-induced current response at 10 uM at holding potential -40mV by two electrode voltage clamp method relative to control
In short: (§2)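 Triheteromeric GluN1/GluN2A/GluN2B receptors were expressed in oocytes using GluN2 subunits with modified intracellular domains controlling surface expression. Compound was tested at 10 µM by TEVC at -40 mV against maximally effective glutamate and glycine; n=14 oocytes.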

[8] = target: T2, Glutamate NMDA receptor; Grin1/Grin2b (Rattus norvegicus); assay: Positive allosteric modulation of recombinant rat GluN1/GluN2B receptor expressed in xenopus laevis oocyte co-expressing GluN2A at 10 uM assessed as potentiation of glutamate and glycine-induced current response at holding potential -40mV by two electrode voltage clamp method relative to control; in short: as §2
[9] = target: Glutamate NMDA receptor; Grin1/Grin2a (Rattus norvegicus) (UniProt P35439+Q00959); assay: Positive allosteric modulation of recombinant rat GluN1/GluN2A receptor expressed in xenopus laevis oocyte co-expressing GluN2B assessed as potentiation of glutamate and glycine-induced current response at 10 uM at holding potential -40mV by two electrode voltage clamp method relative to control
[10] = target: Ionotropic glutamate receptor NMDA 1/2D (Rattus norvegicus, UniProt P35439+Q62645); assay: Positive allosteric modulation of recombinant rat GluN1/GluN2D receptor expressed in xenopus laevis oocyte assessed as potentiation of glutamate and glycine-induced current response at holding potential -40mV by two electrode voltage clamp method; in short: as §1
Liver = assay: Drug level in human liver microsomes treated with (3-chlorophenyl)(6-isopropoxy-1-((4-methoxyphenoxy)methyl)-3,4-dihydroisoquinolin-2(1H)-yl)methanethione at […] measured at 30 mins by LC/MS/MS analysis; assay type: ADME, microsome; settings: 0.5 h
[11] = target: T4, Ionotropic glutamate receptor NMDA 1/2D (Rattus norvegicus); assay: Positive allosteric modulation of recombinant rat GluN1/GluN2D receptor expressed in xenopus laevis oocyte assessed as compound concentration required to show two fold increase in glutamate and glycine-induced current response at holding potential -40mV by two electrode voltage clamp method
[12] = Ratio of drug level in C57Bl/6 mouse brain to plasma at 10 mg/kg, ip after 4 hrs by LC/MS/MS analysis; assay type: ADME, organism-based
In short: (§3)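 Male/female not stated; 30–35 g C57Bl/6 mice given 10 mg/kg i.p. at 1.25 mg/mL in 5% NMP/20% solutol/75% of 20% hydroxypropyl-β-cyclodextrin. Blood was taken by cardiac puncture into heparin and brains were collected at 0, 15, 30, 60, 120 and 240 min, three mice per time point. Plasma and brain homogenate (1:4 water) were acetonitrile-precipitated and quantified by LC-MS/MS against an 8-point duplicate standard curve.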

Brain = assay: Drug uptake in C57Bl/6 mouse brain at 10 mg/kg, ip after 15 to 30 mins by LC/MS/MS analysis; assay type: ADME, organism-based; settings: in vivo, read-out: Drug uptake; in short: as §3
[13] = target: T3, Glutamate NMDA receptor; Grin1/Grin2c (Rattus norvegicus); assay: Positive allosteric modulation of recombinant rat GluN1/GluN2C receptor expressed in xenopus laevis oocyte assessed as compound concentration required to show two fold increase in glutamate and glycine-induced current response at holding potential -40mV by two electrode voltage clamp method
[14] = target: Glutamate receptor 1 (Rattus norvegicus) (UniProt P19490); assay: Positive allosteric modulation of recombinant rat GluA1 receptor expressed in xenopus laevis oocyte assessed as potentiation of glutamate-induced current response at 30 uM at holding potential -40mV by two electrode voltage clamp method relative to glutamate
[15] = target: Glutamate receptor ionotropic, kainate 2 (Rattus norvegicus) (UniProt P42260); assay: Positive allosteric modulation of recombinant rat GluK2 receptor expressed in xenopus laevis oocyte assessed as potentiation of glutamate-induced current response at 30 uM at holding potential -40mV by two electrode voltage clamp method relative to glutamate
[16] = Ratio of drug level in C57Bl/6 mouse brain to plasma at 10 mg/kg, ip after 15 mins by LC/MS/MS analysis; assay type: ADME, organism-based; in short: as §3
[17] = target: T3, Glutamate NMDA receptor; Grin1/Grin2c (Rattus norvegicus); assay: Positive allosteric modulation of recombinant rat GluN1/GluN2C receptor expressed in xenopus laevis oocyte assessed as potentiation of glutamate-induced current response at 30 uM at holding potential -40mV by two electrode voltage clamp method
In short: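 Rat GluN1/GluN2C (modified GluN2C) expressed from injected mRNA in Xenopus oocytes; two-electrode voltage clamp at -40 mV, 23°C, recording solution pH 7.4 (90 NaCl, 1.0 KCl, 0.5 BaCl2, 0.005 EDTA, 10 HEPES, mM). Compound coapplied with 100 µM glutamate and 30 µM glycine; final DMSO 0.05-0.5%.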

[18] = target: T2, Glutamate NMDA receptor; Grin1/Grin2b (Rattus norvegicus); assay: Positive allosteric modulation of recombinant rat GluN1/GluN2B receptor expressed in xenopus laevis oocyte assessed as potentiation of glutamate-induced current response at 30 uM at holding potential -40mV by two electrode voltage clamp method
Mus musculus = assay: Toxicity in C57Bl/6 mouse assessed as behavioral abnormalities at 10 mg/kg, ip; assay type: organism-based; settings: in vivo
In short: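 C57Bl/6 mice (30–35 g) were dosed at 10 mg/kg i.p. in 5% NMP/20% solutol/75% of 20% hydroxypropyl-β-cyclodextrin and observed for behavioral abnormalities after dosing.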

[19] = Cmax in C57Bl/6 mouse plasma at 10 mg/kg, ip after 2 hrs by LC/MS/MS analysis; assay type: ADME, organism-based; design: dose 10 mg/kg, route intraperitoneal; in short: as §3
[20] = Drug uptake in C57Bl/6 mouse brain at 10 mg/kg, ip after 4 hrs by LC/MS/MS analysis; assay type: ADME, organism-based; settings: read-out: Drug uptake; in short: as §3
[21] = Drug metabolism in human liver microsomes assessed as P450 mediated drug metabolite formation by measuring parent compound half life at […] by LC/MS/MS analysis; assay type: ADME
[22] = target: T4, Ionotropic glutamate receptor NMDA 1/2D (Rattus norvegicus); assay: Positive allosteric modulation of recombinant rat GluN1/GluN2D receptor expressed in xenopus laevis oocyte assessed as potentiation of glutamate and glycine-induced current response at 30 uM at holding potential -40mV by two electrode voltage clamp method relative to control; in short: as §1
[23] = Drug metabolism in human liver microsomes assessed as UGT mediated drug metabolite formation by measuring parent compound half life at […] by LC/MS/MS analysis; assay type: ADME
[24] = target: T1, Glutamate NMDA receptor; Grin1/Grin2b

Sequence of Glutamate receptor 1 (Rattus norvegicus) (P19490 whole entry): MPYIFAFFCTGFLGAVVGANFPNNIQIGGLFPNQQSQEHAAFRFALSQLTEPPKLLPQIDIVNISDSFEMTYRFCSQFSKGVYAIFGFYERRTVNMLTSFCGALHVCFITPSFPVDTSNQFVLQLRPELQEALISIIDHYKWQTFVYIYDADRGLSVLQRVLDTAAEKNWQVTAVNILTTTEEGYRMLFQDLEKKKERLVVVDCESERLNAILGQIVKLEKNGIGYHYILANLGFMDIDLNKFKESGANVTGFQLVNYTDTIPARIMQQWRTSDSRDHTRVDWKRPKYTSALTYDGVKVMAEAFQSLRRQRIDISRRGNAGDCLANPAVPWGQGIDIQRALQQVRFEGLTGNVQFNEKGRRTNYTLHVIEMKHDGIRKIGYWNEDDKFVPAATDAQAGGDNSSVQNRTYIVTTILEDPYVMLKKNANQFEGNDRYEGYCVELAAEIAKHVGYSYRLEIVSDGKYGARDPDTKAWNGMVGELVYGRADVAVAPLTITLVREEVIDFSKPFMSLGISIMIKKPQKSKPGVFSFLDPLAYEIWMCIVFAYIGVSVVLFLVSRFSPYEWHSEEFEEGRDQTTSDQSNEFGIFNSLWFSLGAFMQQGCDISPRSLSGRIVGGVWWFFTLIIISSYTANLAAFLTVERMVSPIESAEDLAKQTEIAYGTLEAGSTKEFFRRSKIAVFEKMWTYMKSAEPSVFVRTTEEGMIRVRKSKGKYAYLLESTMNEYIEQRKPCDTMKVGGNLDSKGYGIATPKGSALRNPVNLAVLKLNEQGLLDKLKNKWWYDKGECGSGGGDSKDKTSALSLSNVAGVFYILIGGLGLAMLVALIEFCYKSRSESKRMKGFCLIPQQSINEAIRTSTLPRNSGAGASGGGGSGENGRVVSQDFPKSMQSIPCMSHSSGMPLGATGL
Sequence of Glutamate receptor ionotropic, kainate 2 (Rattus norvegicus) (P42260 whole entry): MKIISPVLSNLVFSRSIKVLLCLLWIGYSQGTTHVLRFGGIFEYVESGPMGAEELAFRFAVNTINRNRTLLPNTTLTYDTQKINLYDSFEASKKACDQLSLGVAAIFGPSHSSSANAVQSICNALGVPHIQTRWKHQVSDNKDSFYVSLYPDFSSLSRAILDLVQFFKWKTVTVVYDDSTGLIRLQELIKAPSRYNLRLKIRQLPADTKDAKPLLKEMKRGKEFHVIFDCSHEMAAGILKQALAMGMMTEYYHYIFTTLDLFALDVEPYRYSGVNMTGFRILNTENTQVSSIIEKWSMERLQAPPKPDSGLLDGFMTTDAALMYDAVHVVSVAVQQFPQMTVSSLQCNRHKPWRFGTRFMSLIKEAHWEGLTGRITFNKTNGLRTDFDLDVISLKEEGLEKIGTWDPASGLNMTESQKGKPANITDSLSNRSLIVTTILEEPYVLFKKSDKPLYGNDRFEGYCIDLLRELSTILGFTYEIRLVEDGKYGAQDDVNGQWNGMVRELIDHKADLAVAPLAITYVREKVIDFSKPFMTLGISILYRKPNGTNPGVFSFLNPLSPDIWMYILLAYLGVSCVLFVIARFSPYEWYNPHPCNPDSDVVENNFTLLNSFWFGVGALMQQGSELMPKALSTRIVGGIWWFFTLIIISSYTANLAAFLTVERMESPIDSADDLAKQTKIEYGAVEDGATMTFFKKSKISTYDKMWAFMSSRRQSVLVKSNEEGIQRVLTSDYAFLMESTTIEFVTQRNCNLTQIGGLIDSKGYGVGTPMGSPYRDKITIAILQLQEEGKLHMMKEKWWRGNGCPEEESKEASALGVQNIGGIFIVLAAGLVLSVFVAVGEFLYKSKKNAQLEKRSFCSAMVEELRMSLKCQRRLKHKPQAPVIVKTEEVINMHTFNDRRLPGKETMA

Row | pEC50 [1] | CD [2] | Emax [3] | pEC50 [4] | Emax [5] | Compound | Activity [6] | pEC50 [10] | CD [11] | CD [13] | also measured
1 | 5.33 | 40 µM | 204% | 5.44 | 128% | CCOc1ccc(OC[C@@H]2c3ccc(OC(C)C)cc3CCN2C(=O)c2cccc(F)c2)cc1 | 110% | – | – | – | Activity [7]: 136%; Activity [8]: 177%; Activity [9]: 103%
2 | 6.31 | 2.6 µM | 213% | 6.38 | 225% | COc1ccc(OCC2c3ccc(OC(C)C)cc3CCN2C(=S)c2cccc(Cl)c2)cc1 (stereo not given) | – | 6.37 | 0.8 µM | 1.1 µM | t1/2 [21]: 29 min; Emax [22]: 229%; t1/2 [23]: 29 min
3 | – | – | – | – | – | NCCCNCCCCNCCCN [SPERMINE] | – | – | – | – | pEC50 [24]: 3.70 to 4.00

Row | Compound | pEC50 [1] | CD [2] | Emax [3] | pEC50 [4] | Emax [5] | Activity [6] | pEC50 [10] | CD [11] | CD [13] | also measured
4 | COc1ccc(OCC2c3ccc(OC(C)C)cc3CCN2C(=O)c2cccc(Cl)c2)cc1 (stereo not given) | 5.28 | 64 µM | 202% | – | – | inactive | 5.52 | 4.9 µM | 4.6 µM | Activity [3]: 195%; Drug metabolism (Liver): Metabolite_Detected; BPR [12]: 0.9; concentration (Brain): 700 nM; Activity [14]: 106%; Activity [15]: 96%; BPR [16]: 0.7; Activity [17]: inactive; Activity [18]: inactive; Activity (Mus musculus): Non-Toxic; Cmax [19]: 1700 nM; concentration at 4 h [20]: 400 nM
